Holding throughout (format): functional
The subject of test [1] is Staphylococcus aureus. Put plainly: In vivo efficacy as ED50 against Staphylococcus aureus HS-93 by oral administration in mice. In a few lines: (§1)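 Mice, 4 groups of 10, infected intraperitoneally with slightly more than the LD100 of the organism. A single oral dose was given immediately after infection, with four doses (one per group) chosen from in vitro activity. Survival was scored after one week. ED50 (total dose, mg/kg, protecting 50%) was interpolated among group survival rates.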

The test system of test [2] is Escherichia coli. Description: In vivo efficacy as ED50 against Escherichia coli HM-42 by oral administration in mice. In a few lines: as §1
For another test, the system named is Morganella morganii. Description: In vitro antibacterial activity measured as minimum inhibitory concentration was evaluated on morganella morganii ATCC 8019 (Mm). In a few lines:
(§2)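 Serial 2-fold agar dilution in Mueller Hinton medium, run side by side with reference quinolones. Inoculum 10^5 cfu/mL; compound range 0.007–16 µg/mL.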

The test system of test [3] is Escherichia coli. Description: In vitro antibacterial activity measured as minimum inhibitory concentration, was evaluated on Escherichia coli ATCC 23559(Ec). A digest of the protocol:
as §2

Another test concerns Bacillus cereus. Put plainly: In vitro antibacterial activity measured as minimum inhibitory concentration was evaluated on Bacillus cereus ATCC 11778 (Bc). A digest of the protocol: as §2
For another test, the system named is Proteus vulgaris. Put plainly: In vitro antibacterial activity measured as minimum inhibitory concentration was evaluated on proteus vulgaris ATCC 8427 (Pv). A digest of the protocol: as §2
A further test deals with Enterobacter cloacae. Description: In vitro antibacterial activity measured as minimum inhibitory concentration, was evaluated on Enterobacter cloacae ATCC 23355 (Ecl).
Another test relates to Bacillus subtilis. Put plainly: In vitro antibacterial activity measured as minimum inhibitory concentration was evaluated on Bacillus subtilis ATCC 6633(Bs). A digest of the protocol:
as §2

The test system of test [4] is Pseudomonas aeruginosa. Description: In vivo efficacy as ED50 against Pseudomonas aeruginosa HS-116 by oral administration in mice. In a few lines: as §1
For test [5], the system named is Staphylococcus epidermidis. Description: In vitro antibacterial activity measured as minimum inhibitory concentration was evaluated on Staphylococcus epidermidis ATCC 155-1 (Se). In a few lines:
as §2

In a further test the test system is Enterococcus faecalis. Put plainly: In vitro antibacterial activity measured as minimum inhibitory concentration was evaluated on Streptococcus faecalis ATCC 10541 (Sf). In a few lines:
as §2

A further test relates to Klebsiella pneumoniae. Put plainly: In vitro antibacterial activity measured as minimum inhibitory concentration was evaluated on klebsiella pneumoniae ATCC 10031 (Kp). In a few lines: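 Serial 2-fold agar dilution in Mueller Hinton medium, run side by side with reference quinolones.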
Test [6] deals with Staphylococcus aureus. Description: In vitro antibacterial activity measured as minimum inhibitory concentration was evaluated on Staphylococcus aureus ATCC 25178 (Sa). In a few lines:
as §2

Test [7] relates to Pseudomonas aeruginosa. Put plainly: In vitro antibacterial activity measured as minimum inhibitory concentration was evaluated on Pseudomonas aeruginosa ATCC 10145 (Pa). A digest of the protocol: as §2
The mark [8] stands for this setting: Staphylococcus aureus, po, read-out: ED50.
The mark [9] stands for this setting: Escherichia coli, po, read-out: ED50.
Where [10] appears, read: Morganella morganii, ATCC 8019, read-out: MIC.
Where [11] appears, read: Escherichia coli, ATCC 23559, read-out: MIC.
The mark [12] stands for this setting: Bacillus cereus, ATCC 11778, read-out: MIC.
The mark [13] stands for this setting: Proteus vulgaris, ATCC 8427, read-out: MIC.
Setting [14] is: Enterobacter cloacae, ATCC 23355, read-out: MIC.
Setting [15] is: Bacillus subtilis, ATCC 6633, read-out: MIC.
[16] abbreviates: Pseudomonas aeruginosa, po, read-out: ED50.
Setting [17] is: Staphylococcus epidermidis, ATCC 155-1, read-out: MIC.
Setting [18] is: Enterococcus faecalis, ATCC 10541, read-out: MIC.
Setting [19] is: Klebsiella pneumoniae, ATCC 10031, read-out: MIC.
Where [20] appears, read: Staphylococcus aureus, ATCC 25178, read-out: MIC.
Setting [21] is: Pseudomonas aeruginosa, ATCC 10145, read-out: MIC.

Each structure is given as a SMILES string. ≈ marks a conversion by molar mass, not a printed value.

For orientation: ED50 means the dose that gives a 50% effect, or the effect in half of the subjects. What is called MIC is the smallest concentration in the dilution series that meets the test's criterion for growth inhibition.

Consider `C[C@@H]1[C@@H](N)CN1c1c(F)cc2c(=O)c(C(=O)O)cn(C3CC3)c2c1Cl`, for which the ED50 in the test with Staphylococcus aureus [1] (setting [8]) is 19.1 mg/kg; in the test with Escherichia coli [2] (setting [9]) it was 18.4 mg/kg; in the test with Pseudomonas aeruginosa [4] (setting [16]), 147 mg/kg. Further, the MIC was 0.25 mg/L (≈ 0.683 µM) with Morganella morganii (setting [10]); 0.25 mg/L (≈ 0.683 µM) in the test with Escherichia coli [3] (setting [11]); 0.5 mg/L (≈ 1.37 µM) in the test with Bacillus cereus (setting [12]); 0.25 mg/L (≈ 0.683 µM) in the test on Proteus vulgaris (setting [13]); 0.25 mg/L (≈ 0.683 µM) in the test on Enterobacter cloacae (setting [14]); 0.12 mg/L (≈ 0.328 µM) in the test on Bacillus subtilis (setting [15]). The MIC in test [5] (setting [17]) stood at 0.5 mg/L (≈ 1.37 µM); in the test with Enterococcus faecalis (setting [18]), 0.25 mg/L (≈ 0.683 µM); with Klebsiella pneumoniae (setting [19]) it was 2 mg/L (≈ 5.47 µM); in the test with Staphylococcus aureus [6] (setting [20]), 0.5 mg/L (≈ 1.37 µM); with Pseudomonas aeruginosa [7] (setting [21]) it was 4 mg/L (≈ 10.9 µM).

Turning to `CC1C(N)CN1c1c(F)cc2c(=O)c(C(=O)O)cn(-c3ccc(F)cc3F)c2c1F` (centres undefined), the ED50 in the test on Staphylococcus aureus [1] (setting [8]) stood at 10 mg/kg; with Escherichia coli [2] (setting [9]) it was 2.3 mg/kg; in the test on Pseudomonas aeruginosa [4] (setting [16]) it was 61 mg/kg. For the same compound, the minimum inhibitory concentration (MIC) worked out at 0.12 mg/L (≈ 0.285 µM) in the test with Morganella morganii (setting [10]); 0.06 mg/L (≈ 0.142 µM) in the test on Escherichia coli [3] (setting [11]); 0.12 mg/L (≈ 0.285 µM) in the test on Bacillus cereus (setting [12]); 0.5 mg/L (≈ 1.19 µM) in the test on Proteus vulgaris (setting [13]); 0.06 mg/L (≈ 0.142 µM) in the test on Enterobacter cloacae (setting [14]); 0.06 mg/L (≈ 0.142 µM) in the test with Bacillus subtilis (setting [15]). In addition, the MIC in [5] (setting [17]) was found to be 0.12 mg/L (≈ 0.285 µM); with Enterococcus faecalis (setting [18]), 1 mg/L (≈ 2.37 µM); in the test on Klebsiella pneumoniae (setting [19]) it was 0.06 mg/L (≈ 0.142 µM); with Staphylococcus aureus [6] (setting [20]), 0.12 mg/L (≈ 0.285 µM); in the test with Pseudomonas aeruginosa [7] (setting [21]), 1 mg/L (≈ 2.37 µM).

For the compound `C[C@@H]1[C@@H](N)CN1c1c(F)cc2c(=O)c(C(=O)O)cn3c2c1OC[C@@H]3C`, the figures for the ED50 with Staphylococcus aureus [1] (setting [8]), in the test with Escherichia coli [2] (setting [9]) and in the test on Pseudomonas aeruginosa [4] (setting [16]) were 46.1 mg/kg, 50 mg/kg and 53 mg/kg, respectively. For the same compound, the MIC was 0.12 mg/L (≈ 0.345 µM) in the test on Morganella morganii (setting [10]); 0.25 mg/L (≈ 0.72 µM) in the test on Escherichia coli [3] (setting [11]); 0.5 mg/L (≈ 1.44 µM) in the test on Bacillus cereus (setting [12]); 0.5 mg/L (≈ 1.44 µM) in the test on Proteus vulgaris (setting [13]); 0.25 mg/L (≈ 0.72 µM) in the test with Enterobacter cloacae (setting [14]); 0.12 mg/L (≈ 0.345 µM) with Bacillus subtilis (setting [15]). For the same compound, the MIC in test [5] (setting [17]) amounted to 0.25 mg/L (≈ 0.72 µM); in the test on Enterococcus faecalis (setting [18]), 1 mg/L (≈ 2.88 µM); in the test on Klebsiella pneumoniae (setting [19]) it was 0.06 mg/L (≈ 0.173 µM); with Staphylococcus aureus [6] (setting [20]) it was 0.25 mg/L (≈ 0.72 µM); in the test on Pseudomonas aeruginosa [7] (setting [21]) it was 4 mg/L (≈ 11.5 µM).

Turning to `C[C@@H]1[C@@H](N)CN1c1c(F)cc2c(=O)c(C(=O)O)cn(C3CC3)c2c1F` (stereo in doubt; 22), the ED50 was determined as 9 mg/kg in the test on Staphylococcus aureus [1], 2 mg/kg in the test on Escherichia coli [2] and 22 mg/kg in the test with Pseudomonas aeruginosa [4]. The MIC in the test with Morganella morganii was 0.03 mg/L (≈ 0.0859 µM); against Escherichia coli [3] it was 0.015 mg/L (≈ 0.0429 µM); with Bacillus cereus it was 0.06 mg/L (≈ 0.172 µM); against Proteus vulgaris it was 0.06 mg/L (≈ 0.172 µM); in the test on Enterobacter cloacae, 0.03 mg/L (≈ 0.0859 µM); with Bacillus subtilis it was 0.03 mg/L (≈ 0.0859 µM). The MIC in test [5] amounted to 0.06 mg/L (≈ 0.172 µM); against Enterococcus faecalis, 0.25 mg/L (≈ 0.716 µM); with Klebsiella pneumoniae, 0.03 mg/L (≈ 0.0859 µM); with Staphylococcus aureus [6] it was 0.06 mg/L (≈ 0.172 µM); against Pseudomonas aeruginosa [7], 0.25 mg/L (≈ 0.716 µM).

As for `C[C@@H]1[C@H](N)CN1c1c(F)cc2c(=O)c(C(=O)O)cn(C3CC3)c2c1F` (stereo in doubt; 23), the ED50 in the test on Staphylococcus aureus [1] amounted to 18.6 mg/kg; in the test on Escherichia coli [2] (setting [9]) it was 6.2 mg/kg; in the test on Pseudomonas aeruginosa [4] (setting [16]), 123 mg/kg. Besides, the MIC in the test with Morganella morganii (setting [10]) turned out to be 0.12 mg/L (≈ 0.344 µM); in the test on Escherichia coli [3] (setting [11]) it was 0.06 mg/L (≈ 0.172 µM); in the test on Bacillus cereus (setting [12]), 0.12 mg/L (≈ 0.344 µM); against Proteus vulgaris, 0.25 mg/L (≈ 0.716 µM); with Enterobacter cloacae (setting [14]), 0.06 mg/L (≈ 0.172 µM); with Bacillus subtilis (setting [15]) it was 0.06 mg/L (≈ 0.172 µM). For the same compound, the MIC in test [5] (setting [17]) amounted to 0.12 mg/L (≈ 0.344 µM); in the test with Enterococcus faecalis (setting [18]), 1 mg/L (≈ 2.86 µM); with Klebsiella pneumoniae it was 0.12 mg/L (≈ 0.344 µM); with Staphylococcus aureus [6] (setting [20]) it was 0.12 mg/L (≈ 0.344 µM); with Pseudomonas aeruginosa [7] (setting [21]), 1 mg/L (≈ 2.86 µM).

Turning to `C[C@@H]1[C@H](N)CN1c1c(F)cc2c(=O)c(C(=O)O)cn(C3CC3)c2c1F` (stereo in doubt; 23c), the ED50 was 5.4 mg/kg in the test with Staphylococcus aureus [1], 6.1 mg/kg in the test on Escherichia coli [2] and 117 mg/kg in the test with Pseudomonas aeruginosa [4]. Besides, the minimum inhibitory concentration (MIC) in the test on Morganella morganii is 0.06 mg/L (≈ 0.172 µM); against Escherichia coli [3] it was 0.03 mg/L (≈ 0.0859 µM); in the test with Bacillus cereus, 0.06 mg/L (≈ 0.172 µM); with Proteus vulgaris it was 0.12 mg/L (≈ 0.344 µM); against Enterobacter cloacae, 0.03 mg/L (≈ 0.0859 µM); against Bacillus subtilis, 0.03 mg/L (≈ 0.0859 µM). The MIC in test [5] was determined as 0.12 mg/L (≈ 0.344 µM); against Enterococcus faecalis, 0.5 mg/L (≈ 1.43 µM); in the test on Klebsiella pneumoniae, 0.03 mg/L (≈ 0.0859 µM); against Staphylococcus aureus [6], 0.06 mg/L (≈ 0.172 µM); in the test on Pseudomonas aeruginosa [7] it was 0.5 mg/L (≈ 1.43 µM).

The record behind these values is ChEMBL document CHEMBL1128288, “7-Azetidinylquinolones as antibacterial agents. 3. Synthesis, properties and structure-activity relationships of the stereoisomers containing a 7-(3-amino-2-methyl-1-azetidinyl) moiety” (J Med Chem, 1995).
